{"source": "paper PMC3057505", "about": "(Journal of medicinal chemistry, 2010)", "key": {"[1]": {"system": "Aβ plaques", "assay": "In vivo BBB delivery to Aβ plaque-bearing PDAPP mouse brain", "parameters": "species or system PDAPP transgenic mice", "details": "single 50 mg/kg IP, ten-month-old PDAPP mice, sacrificed 48 h after injection", "in_short": "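Ten-month-old PDAPP transgenic mice received a single ip dose of 50 mg/kg test compound, with vehicle-only controls (10% DMSO/PBS). At 48 h they were killed by transcardial perfusion with 4% PFA in PBS. Brains were cryoprotected, frozen, sectioned, postfixed 5 min in 4% PFA, washed in PBS and mounted. Plaque fluorescence was imaged in hippocampal CA1 and dentate gyrus at 10× and 40×.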"}, "[2]": {"system": "Aβ plaques in human AD brain sections", "assay": "Fluorescence staining of human AD brain sections", "format": "binding", "details": "50 μM, 30 min, 9:1 PBS:EtOH, frozen sections 10 μm", "in_short": "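Frozen 10 μm sections of human AD brain and age-matched control brain. Stained 30 min with 50 μM test compound in 9:1 PBS/EtOH, made by diluting a DMSO stock to 0.50 mM in EtOH and then into PBS/EtOH. Washed in turn with 75% aqueous EtOH, 95% EtOH and xylene. Plaque staining was read by fluorescence microscopy.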"}, "[3]": {"assay": "DPPH free radical scavenging assay", "format": "physicochemical", "details": "for DPPH free radical scavenging activity relative to quercetin: vs quercetin IC50 = 1.3 ± 1.1 μM; for fold less potent than quercetin in DPPH free radical scavenging: p < 0.05 vs quercetin"}, "[4]": {"molecular_target": "aggregated amyloid peptide Aβ1-40 (Homo sapiens, UniProt P05067)", "sequence (P05067 672-711 limits assumed)": "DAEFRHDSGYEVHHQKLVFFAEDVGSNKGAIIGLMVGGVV", "assay": "In vitro Aβ1-40 binding affinity by fluorescence titration", "details": "for decrease in Aβ binding affinity: compared to 4; for fold weaker Aβ binding affinity compared to 4: ratio of Kd vs compound 4"}, "[5]": {"system": "Aβ plaques", "format": "binding, APP/PS1 transgenic mouse", "in_short": "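Brains from 11-month-old APP/PS1 mice (Tg2576 APP Swedish × M146L PS1 line) were perfused with 4% paraformaldehyde, cryoprotected in 20% sucrose and cut into 10 μm frozen sections, three per dilution point. Sections were stained 30 min with 50 μM test compound in 9:1 PBS/EtOH, then washed in 75% EtOH, 95% EtOH and xylene. S/N was taken as plaque fluorescence over background tissue.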"}, "[6]": {"system": "Aβ plaques", "details": "APP or APP/PS1 mice; cited from earlier work"}}, "note": "Entries after “also recorded” stand apart in the source; their conditions may differ.", "data": [{"smiles": "Oc1ccc(/C=C/c2ccc(/C=C/c3ccc(O)cc3)cc2)cc1", "note": "[Compound 4, (E,E)-1,4-bis(4-hydroxystyryl)benzene]", "values": [{"measurement": "BBB crossing and Aβ plaque binding in vivo", "setting": "[1]; 50 mg/kg", "result": "crossed the BBB and bound to Aβ plaques in vivo; also recorded: crossed the blood-brain-barrier and bound to Aβ plaques in vivo"}, {"measurement": "staining of Aβ plaques in human AD brain sections", "setting": "[2]", "result": "bind specifically to Aβ plaques in human brain sections"}, {"measurement": "DPPH free radical scavenging activity relative to quercetin", "setting": "[3]", "result": "no less effective than quercetin"}]}, {"smiles": "Oc1ccc(/C=C/c2cccc(/C=C/c3ccc(O)cc3)c2)cc1", "note": "[Compound 6, (E,E)-1,3-bis(4-hydroxystyryl)benzene]", "values": [{"measurement": "decrease in Aβ binding affinity", "setting": "[4]", "result": "two order of magnitude decrease"}, {"measurement": "DPPH free radical scavenging activity relative to quercetin", "setting": "[3]", "result": "no less effective than quercetin"}]}, {"smiles": "Oc1ccc(/C=C/c2ccccc2/C=C/c2ccc(O)cc2)cc1", "note": "[Compound 7, (E,E)-1,2-bis(4-hydroxystyryl)benzene]", "values": [{"measurement": "decrease in Aβ binding affinity", "setting": "[4]", "result": "two order of magnitude decrease"}, {"measurement": "fold less potent than quercetin in DPPH free radical scavenging", "setting": "[3]", "result": "3 to 7", "unit": "fold"}]}, {"smiles": "Oc1cccc(/C=C/c2ccc(/C=C/c3cccc(O)c3)cc2)c1", "note": "[Compound 8, (E,E)-1,4-bis(3-hydroxystyryl)benzene]", "values": [{"measurement": "BBB crossing and Aβ plaque binding in vivo", "setting": "[1]; 50 mg/kg", "result": "crossed the BBB and bound to Aβ plaques in vivo; also recorded: crossed the blood-brain-barrier and bound to Aβ plaques in vivo"}, {"measurement": "staining of Aβ plaques in human AD brain sections", "setting": "[2]", "result": "bind specifically to Aβ plaques in human brain sections"}]}, {"smiles": "Oc1ccccc1/C=C/c1ccc(/C=C/c2ccccc2O)cc1", "note": "[Compound 9, (E,E)-1,4-bis(2-hydroxystyryl)benzene]", "values": [{"measurement": "fold weaker Aβ binding affinity compared to 4", "setting": "[4]", "result": 84, "unit": "fold"}, {"measurement": "Aβ binding specificity", "setting": "[5]; APP/PS1 mouse brain sections", "result": "good binding specificity"}, {"measurement": "fold less potent than quercetin in DPPH free radical scavenging", "setting": "[3]", "result": "3 to 7", "unit": "fold"}]}, {"smiles": "Oc1cc(O)cc(/C=C/c2ccc(/C=C/c3cc(O)cc(O)c3)cc2)c1", "note": "[Compound 10, (E,E)-1,4-bis(3,5-dihydroxystyryl)benzene]", "values": [{"measurement": "BBB crossing and Aβ plaque binding in vivo", "setting": "[1]", "result": "crossed the BBB and bound to Aβ plaques in vivo"}, {"measurement": "fold weaker Aβ binding affinity compared to 4", "setting": "[4]", "result": "17 to 27", "unit": "fold"}, {"measurement": "staining of Aβ plaques in human AD brain sections", "setting": "[2]", "result": "bind specifically to Aβ plaques in human brain sections"}, {"measurement": "fold less potent than quercetin in DPPH free radical scavenging", "setting": "[3]", "result": "3 to 7", "unit": "fold"}]}, {"smiles": "Oc1ccc(/C=C/c2ccc(/C=C/c3ccccc3)cc2)cc1", "note": "[Compound 11, (E,E)-1-styryl-4-(4-hydroxystyryl)benzene]", "values": [{"measurement": "fold weaker Aβ binding affinity compared to 4", "setting": "[4]", "result": 16, "unit": "fold"}]}, {"smiles": "Oc1ccc(/C=C/c2ccc(/C=C/c3cccc(O)c3)cc2)cc1", "note": "[Compound 12, (E,E)-1-(4-hydroxystyryl)-4-(3-hydroxystyryl)benzene]", "values": [{"measurement": "fold weaker Aβ binding affinity compared to 4", "setting": "[4]", "result": 370, "unit": "fold"}, {"measurement": "fold weaker Aβ binding affinity compared to 8", "setting": "[4]; ratio of Kd vs compound 8", "result": 660, "unit": "fold"}, {"measurement": "DPPH free radical scavenging activity relative to quercetin", "setting": "[3]", "result": "no less effective than quercetin"}]}, {"smiles": "Oc1ccc(/C=C/c2ccc(/C=C/c3ccc(O)c(O)c3)cc2)cc1", "note": "[Compound 13, (E,E)-1-(4-hydroxystyryl)-4-(3,4-dihydroxystyryl)benzene]", "values": [{"measurement": "fold weaker Aβ binding affinity compared to 4", "setting": "[4]", "result": "17 to 27", "unit": "fold"}]}, {"smiles": "Oc1ccc(/C=C/c2ccc(/C=C/c3cc(O)cc(O)c3)cc2)cc1", "note": "[Compound 14, (E,E)-1-(4-hydroxystyryl)-4-(3,5-dihydroxystyryl)benzene]", "values": [{"measurement": "fold weaker Aβ binding affinity compared to 4", "setting": "[4]", "result": "17 to 27", "unit": "fold"}, {"measurement": "fold less potent than quercetin in DPPH free radical scavenging", "setting": "[3]", "result": "3 to 7", "unit": "fold"}]}, {"smiles": "Oc1cccc(/C=C/c2ccc(/C=C/c3ccc(O)c(O)c3)cc2)c1", "note": "[Compound 15, (E,E)-1-(3-hydroxystyryl)-4-(3,4-dihydroxystyryl)benzene]", "values": [{"measurement": "fold less potent than quercetin in DPPH free radical scavenging", "setting": "[3]", "result": "3 to 7", "unit": "fold"}]}, {"smiles": "Oc1ccc(/C=C/c2ccc(O)cc2)cc1", "note": "[Compound 16]", "values": [{"measurement": "decrease in Aβ binding affinity", "setting": "[4]", "result": "three orders of magnitude weaker"}, {"measurement": "DPPH free radical scavenging activity relative to quercetin", "setting": "[3]", "result": "no less effective than quercetin"}]}, {"smiles": "Oc1ccc(C#Cc2ccc(C#Cc3ccc(O)cc3)cc2)cc1", "note": "[Compound 17]", "values": [{"measurement": "fold weaker Aβ binding affinity compared to 4", "setting": "[4]", "result": 6, "unit": "fold"}, {"measurement": "fold loss in specificity compared to 4", "setting": "[5]; ratio of S/N vs compound 4", "result": 2.4, "unit": "fold"}]}, {"smiles": "O=C(O)c1cc(/C=C/c2ccc(/C=C/c3ccc(O)c(C(=O)O)c3)cc2)ccc1O", "note": "[Compound X-34]", "values": [{"measurement": "BBB penetration and binding to Aβ plaques", "setting": "[6]", "result": "penetrate the blood – brain barrier (BBB) and bind to Aβ plaques"}]}, {"smiles": "O=C(O)c1cc(/C=C/c2ccc(/C=C/c3ccc(O)c(C(=O)O)c3)c(F)c2)ccc1O", "note": "[FSB]", "values": [{"measurement": "BBB penetration and binding to Aβ plaques", "setting": "[6]", "result": "penetrate the blood – brain barrier (BBB) and bind to Aβ plaques"}]}]}
